Screens as filed in PubChem.
T cell modulator: T cell immune modulation candidate; 2C CD8+ T cell-vesicle binding, flow cytometry; stronger effect = lower value; response (vesicle binding), % at 7 µM; actives 0.068% (n = 330,000); AID 2052;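 active means response, share of CD8 T cells binding vesicles, and their 90th percentile fluorescence all below set limits, cut at about 80% in these data, passing the limit was not always enough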;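 further: values below 100% mean blocked vesicle binding to the CD8+ T cells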
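Test system: purified 2C TCR transgenic mouse naive CD8+ T cells. Probe or stimulus: QL9-peptide-loaded Drosophila micro-vesicles bearing Ld, ICAM-1 and B7-1. Incubation: binding step 1.5 h, 37 °C, antibody labelling 20 min, ice. Measured by: flow cytometry of vesicle-bound cells.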
Pemphigus Ab inh: blocks pemphigus antibody binding to human desmoglein-3; DSG3-coupled beads, scFv-anti-DSG3-GFP binding, flow cytometry; stronger effect = lower value; binding (percent of control), % at 10 µM; actives 0.48% (n = 310,000); AID 588358;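 active means binding more than 3 SD below its plate's average and above zero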;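 further: hits lower antibody fragment binding to DSG3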
CHT inh: human CHT choline transport inhibition; CHT-expressing cells, membrane potential dye, choline response; stronger effect = lower value; B-score at 10 µM; actives 0.86% (n = 310,000); AID 488975;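 active means B-score over 3 SD under the library average, and starting fluorescence ratio not unusually high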;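 further: choline stimulus applied at its EC90 after an EC20 pre-addition; B-score computed on integrated fluorescence ratio after choline addition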
Target sequence (Q9GZV3 whole entry, looked up): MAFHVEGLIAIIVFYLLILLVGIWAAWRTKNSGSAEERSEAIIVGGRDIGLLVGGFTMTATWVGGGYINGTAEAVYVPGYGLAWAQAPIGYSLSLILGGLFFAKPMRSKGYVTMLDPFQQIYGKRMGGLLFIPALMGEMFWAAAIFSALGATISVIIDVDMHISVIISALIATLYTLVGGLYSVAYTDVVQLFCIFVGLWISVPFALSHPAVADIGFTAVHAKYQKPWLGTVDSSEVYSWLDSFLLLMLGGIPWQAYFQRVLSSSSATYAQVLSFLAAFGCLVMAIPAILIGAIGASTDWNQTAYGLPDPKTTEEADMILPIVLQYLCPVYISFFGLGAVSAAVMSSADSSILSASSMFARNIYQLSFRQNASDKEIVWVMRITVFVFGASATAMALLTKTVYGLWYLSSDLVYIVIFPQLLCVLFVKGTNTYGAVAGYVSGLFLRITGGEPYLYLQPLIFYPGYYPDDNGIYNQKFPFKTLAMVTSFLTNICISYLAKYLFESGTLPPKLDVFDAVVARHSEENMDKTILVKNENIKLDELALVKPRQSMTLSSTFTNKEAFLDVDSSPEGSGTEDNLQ
GPR7 antagonist: human neuropeptides B/W receptor 1 antagonism | AID 1861 | GPR7-expressing cells, fluorescence antagonist assay | inhibition, % at 4.4 µM | actives 1.1% (n = 290,000); in the data active means inhibition above about 16%, passing the limit was not always enough;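 further: cells stimulated with the agonist NPW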
p-CIP stab down: p/CIP protein destabilization; AID 1984; actives 0.01% (n = 290,000); decrease of EGFP signal, % at 10 µM; F442A p/CIP-EGFP cells, EGFP fluorescence, 16 h; Q05BA5;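 active means EGFP signal decrease of at least 30% at 10 µM or well 3 SD below plate mean, unless failing retest; inactive means the rest, including hits failing retest or dose response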
CHT PAM: human CHT allosteric activation | B-score at 10 µM | CHT-expressing cells, membrane potential dye, choline EC20; stronger effect = higher value; LV-AA mutant CHT in HEK293 cells | Q9GZV3 | actives 0.49% (n = 310,000);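 active means initial fluorescence not abnormally high and integrated response B-score, plate-corrected, over 3 SD above library mean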
GPR7 antag conf: human GPR7 antagonism, confirmation assay; actives 52% (n = 2,400); GPR7-expressing cells, calcium fluorescence antagonist mode; shares compounds with GPR7 antagonist; AID 1952; inhibition, % at 4.4 µM; in the data active means inhibition above about 24%;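 further: stimulated with the GPR7 agonist NPW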
MCHR1 antagonist: counter-screen for GPR7 antagonists: antagonists of human MCHR1; shares compounds with GPR7 antagonist; MCHR1-expressing cells, fluorescence antagonist assay; inhibition, % at 4.4 µM; actives 62% (n = 2,400); AID 2148; in the data active means inhibition above about 22%
Each line names hits and unclear results; the compound was inactive in the other large screens (follow-up assays come after a bar, where shown); ! = a repeat was not active. Most compounds without a hit are left out; they make up all but 2.3% or so of the library.

CCOC(=O)C(O)(c1ccc(NC(=S)NC(=O)c2ccc(Cl)cc2Cl)c(C)c1)C(F)(F)F (stereo not drawn)	GPR7 antagonist 88.4 | GPR7 antag conf 93.3 | MCHR1 antagonist 97.0
CCOc1cc2c(cc1OCC)-n1cccc1C(c1ccc(C)cc1C)NC2 (stereo not drawn)	GPR7 antagonist 37.9 | GPR7 antag conf inactive | MCHR1 antagonist 23.1
C[C@]12CC[C@@H](O)CC1=CCC1C2CC[C@@]2(C)C1CC[C@@H]2O (stereo partly drawn)	none (no result: T cell modulator, CHT inh, GPR7 antagonist, p-CIP stab down, CHT PAM)
CCN1/C(=C\C=C\C2=[N+](CC)c3ccccc3C2(C)C)C(C)(C)c2ccccc21	GPR7 antagonist 98.2 (no result: Pemphigus Ab inh) | GPR7 antag conf 102.7 | MCHR1 antagonist 105.5
CCOc1ccc(-c2cc(C)[n+](CCc3ccc(OC)c(OC)c3)c(-c3ccc(OCC)cc3)c2)cc1	GPR7 antagonist 54.2 | GPR7 antag conf 65.9 | MCHR1 antagonist 61.4
O=C(Nc1ccccc1)c1cc([N+](=O)[O-])ccc1N1CCNCC1	none
CN1CCN(c2ccc([N+](=O)[O-])c3cccnc23)CC1	CHT PAM 7.07
CC1=NCCc2c1[nH]c1cc(O)ccc21	none (no result: GPR7 antagonist, p-CIP stab down)
C[C@@H]1CCC2[C@@H](C)C(=O)O[C@@H]3OC4(C)CCC1[C@@]23OO4 (stereo partly drawn)	none (no result: Pemphigus Ab inh, CHT inh, GPR7 antagonist, p-CIP stab down, CHT PAM)
Cc1ncoc1C(=O)NCC1=C(c2ccc(S(C)(=O)=O)cc2)C[C@@H]2CC[C@H]1N2Cc1ccco1	none (no result: T cell modulator, CHT inh, GPR7 antagonist, p-CIP stab down, CHT PAM)
CN1C(=O)C(=Cc2ccc(SC3CCCCC3)o2)C(=O)N(C)C1=O	none
O=C(NN=Cc1ccc(N(CCCl)CCCl)cc1)C(=O)c1c[nH]c2ccccc12	none (no result: T cell modulator, CHT inh, GPR7 antagonist, p-CIP stab down, CHT PAM)
CCN(CC)c1ccc(/C=C/[N+](=O)[O-])cc1	GPR7 antagonist 22.1 | GPR7 antag conf 55.1 | MCHR1 antagonist 84.5
N=c1c2c(n(Cc3ccc(Cl)cc3Cl)c3c1CCC3)CCCC2	CHT PAM 6.4
Oc1cc(Cl)ccc1Oc1ccc(Cl)cc1Cl	CHT inh -5.02 (no result: GPR7 antagonist, p-CIP stab down)
Cc1ccc(OCC(=O)N2CCN(Cc3ccc([N+](=O)[O-])cc3)CC2)cc1	GPR7 antagonist 21.4 | GPR7 antag conf 28.0 | MCHR1 antagonist 35.7
CCC(=O)c1cn(Cc2ccc(C#N)cc2)c2ccccc12	GPR7 antagonist 27.4 | GPR7 antag conf inactive | MCHR1 antagonist inactive
Cc1ccccc1-c1ccc2n1Cc1cnnn1-c1ccccc1-2	none (no result: T cell modulator, CHT inh, GPR7 antagonist, p-CIP stab down, CHT PAM)
Cc1nn(C)c(C)c1P(=S)(c1c(C)nn(C)c1C)N(C)C	GPR7 antagonist 25.9 | GPR7 antag conf inactive | MCHR1 antagonist inactive
CS(=O)(=O)c1ccc(C2=C(CNC(=O)c3nccs3)[C@H]3CC[C@@H](C2)N3CCOc2ccccc2)cc1	none (no result: T cell modulator, CHT inh, GPR7 antagonist, p-CIP stab down, CHT PAM)
N#CC(=C(O)c1ccc(S(=O)(=O)N(CCCl)CCCl)cc1)c1nc2ccccc2[nH]1	none (no result: T cell modulator, CHT inh, GPR7 antagonist, p-CIP stab down, CHT PAM)
COc1cc2c(cc1OC)[C@@H]1C(=O)c3ccc4c(c3O[C@@H]1CO2)C[C@H](C(C)C)O4	GPR7 antagonist 21.0
CN1C2CNC(=O)CC1C1CCC2C1 (stereo not drawn)	none (no result: T cell modulator, CHT inh, GPR7 antagonist, p-CIP stab down, CHT PAM)
CN(C)[C@@H]1C(=O)C(C(N)=O)=C(O)[C@@]2(O)C(=O)C3=C(O)c4c(O)cccc4[C@@](C)(O)[C@H]3[C@H](O)[C@@H]12	Pemphigus Ab inh 44.9!
CC(=O)C1C(N2CC2)CC2C3CC=C4CC(O)CCC4(C)C3CCC21C (stereo not drawn)	none (no result: T cell modulator, CHT inh, GPR7 antagonist, p-CIP stab down, CHT PAM)
CN(C)[C@@H]1C(=O)C(C(N)=O)=C(O)[C@@]2(O)C(=O)C3=C(O)c4c(O)cccc4[C@@](C)(O)C3C[C@@H]12 (stereo partly drawn)	none (no result: GPR7 antagonist, p-CIP stab down)
CCOC(=O)C(O)(c1ccc(NC(=S)NC(=O)c2ccc(Cl)cc2Cl)cc1)C(F)(F)F (stereo not drawn)	GPR7 antagonist 59.7 (no result: Pemphigus Ab inh) | GPR7 antag conf 85.6 | MCHR1 antagonist 93.3
Cc1ccc(OC(=O)N(C)C[C@@H]2OCc3cnnn3CCCC(=O)N([C@@H](C)CO)C[C@H]2C)cc1	none (no result: T cell modulator, CHT inh, GPR7 antagonist, p-CIP stab down, CHT PAM)
CCOc1ccc(NC(=O)CCNC(=O)N2C[C@H]3C[C@@H](C2)c2cccc(=O)n2C3)cc1	none
CC(=O)c1cn(CC(=O)NCCc2c[nH]c3ccccc23)c2ccccc12	GPR7 antagonist 25.1 | GPR7 antag conf inactive | MCHR1 antagonist 51.4
COc1ccc(CC2(CCc3ccncc3)C(=O)NC(=O)NC2=O)cc1OC	none
CCOC(=O)c1cc2c(cn1)[C@@H](CCO)NC2	none (no result: T cell modulator, CHT inh, GPR7 antagonist, p-CIP stab down, CHT PAM)
N#CC(C#N)=NNc1ccc(-n2ccc(C(F)(F)F)n2)cc1	GPR7 antagonist 25.6
CC(C(=O)c1c[nH]c2ccccc12)N1CCc2ccccc2C1 (stereo not drawn)	GPR7 antagonist 22.0 | GPR7 antag conf inactive | MCHR1 antagonist inactive
CNCC[C@@H](Oc1ccc(C(F)(F)F)cc1)c1ccccc1	none (no result: GPR7 antagonist, p-CIP stab down)
Clc1ccc(C[n+]2c(-c3ccccc3)cc(-c3ccccc3)cc2-c2ccccc2)cc1	CHT inh -8.87 (no result: GPR7 antagonist, p-CIP stab down)
C[C@@H]1CN([C@@H](C)CO)C(=O)CCCn2cc(nn2)CO[C@H]1CN(C)C(=O)Oc1cccc2ccccc12	none (no result: T cell modulator, CHT inh, GPR7 antagonist, p-CIP stab down, CHT PAM)
CN(C)C1(CNC(=O)Nc2ccc(Cl)c(Cl)c2)CCCCC1	GPR7 antagonist 30.3 | GPR7 antag conf 42.9 | MCHR1 antagonist 47.1
O=[N+]([O-])c1ccccc1-c1cc(-c2ccccc2)cc(-c2ccccc2)[n+]1Cc1ccccc1Cl	CHT inh -5.28 (no result: Pemphigus Ab inh, GPR7 antagonist, p-CIP stab down)
COC(=O)C(O)(c1ccc(NC(=S)NC(=O)c2ccc(Cl)cc2Cl)cc1)C(F)(F)F (stereo not drawn)	GPR7 antagonist 32.8 | GPR7 antag conf 56.2 | MCHR1 antagonist 60.5
CN(C)C=C1C(=O)N(C2CCCCC2)C(=O)N(C2CCCCC2)C1=O	CHT inh -5.37
O=C(O)C(O)(c1ccc(Cl)cc1)C1(O)CCCC1 (stereo not drawn)	none (no result: T cell modulator, CHT inh, GPR7 antagonist, p-CIP stab down, CHT PAM)
Cc1cc(C)c(S(=O)(=O)N2Cc3ccccc3-n3nncc3C2)c(C)c1	none (no result: T cell modulator, CHT inh, GPR7 antagonist, p-CIP stab down, CHT PAM)
Nc1cc(C(=O)Nc2ccccc2F)ccc1N1CC2CC(C1)c1cccc(=O)n1C2 (stereo not drawn)	none (no result: T cell modulator, CHT inh, GPR7 antagonist, p-CIP stab down, CHT PAM)
COC(=O)C1=C(c2ccc(OCc3ccccc3)cc2)C[C@@H]2CC[C@H]1N2C(=O)NCCc1ccc(F)cc1	none (no result: T cell modulator, CHT inh, GPR7 antagonist, p-CIP stab down, CHT PAM)
Clc1ccc(COC(Cn2ccnc2)c2ccc(Cl)cc2Cl)c(Cl)c1 (stereo not drawn)	T cell modulator 0.0!
CC1=C(N2CC2)C(=O)C(CO)=C(N2CC2)C1=O	none (no result: T cell modulator, CHT inh, GPR7 antagonist, p-CIP stab down, CHT PAM)
NC(Cc1ccccc1Cl)c1nn[nH]n1 (stereo not drawn)	none (no result: T cell modulator, CHT inh, GPR7 antagonist, p-CIP stab down, CHT PAM)
